Consider four compounds from ChEMBL document CHEMBL3875213, “Quinolines: Microwave-assisted synthesis and their antifungal, anticancer and radical scavenger properties” (Bioorg Med Chem, 2017).

Converted amounts (≈) assume the structure as drawn. The source made the active and inactive calls. No cut-off for these calls is given here.

Assay [1] concerns Candida albicans. Description: Growth inhibition of Candida albicans ATCC 10231 at 250 ug/ml incubated for 48 hrs under dark condition by broth microdilution assay relative to amphotericin B. Format: functional. The settings on record: ATCC 10231, 48 h, read-out: GI. In outline: (§1)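 Yeast broth microdilution (CLSI M27-A3), RPMI-1640, inoculum 1-5 x 10^3 CFU/mL, DMSO ≤1%, 48 h at 30 °C in a moist, dark chamber. […]. Triplicate; amphotericin B as positive control.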
(In general: Dilution methods test growth across graded concentrations, often in twofold steps.)

Assay [2] is described as follows: Antioxidant activity assessed as fluorescent light-induced superoxide anion scavenging activity at 160 uM incubated for 10 mins by nitroblue tetrazolium dye based assay. Format: functional. The essentials: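 Superoxide generated photochemically in 50 mM phosphate buffer pH 7.8 with 13 mM L-methionine, 75 µM nitroblue tetrazolium, 100 µM EDTA and 2 µM riboflavin. Compound at 160 µM. 10 min at 25 °C under fluorescent light; dark controls. Read at 575 nm. Resveratrol as positive control; three independent experiments in triplicate.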

Assay [3] can be described thus: Antioxidant activity assessed as DPPH radical scavenging activity incubated for 30 mins under dark condition. The format is functional. In outline: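 DPPH (100 µM) in ethanolic medium, stirred 30 min in the dark, absorbance at 517 nm. Compound varied from 0 to 160 µg/mL to find the concentration scavenging 50% of radicals. Three independent experiments, each in triplicate.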

The subject of assay [4] is Candida albicans. Description: Antifungal activity against Candida albicans ATCC 10231 incubated for 48 hrs under dark condition by broth microdilution assay. The format is functional. Particulars: ATCC 10231, 48 h. In outline:
(§2)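 Broth microdilution per CLSI M27-A3 in RPMI-1640. Inocula adjusted to 1-5 x 10^3 CFU/mL. Stocks in DMSO (≤1%), final 3.9-250.0 µg/mL. Incubated 48 h at 30 °C in a moist, dark chamber, read at OD 405. % inhibition computed from growth and sterility control wells, run in triplicate. MIC80/MIC50 taken from four-parameter logistic concentration-response curves; amphotericin B as positive control.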

The test system of assay [5] is Candida albicans. Description: Growth inhibition of Candida albicans ATCC 10231 at 3.9 ug/ml incubated for 48 hrs under dark condition by broth microdilution assay relative to amphotericin B. Format: functional. Particulars: ATCC 10231, 48 h, read-out: GI. The essentials: as §1
Assay [6] in a line: Antiproliferative activity against human Hep2C cells after 24 hrs by MTT assay. Format: functional, cell-based. In outline: (§3)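 Cells grown in medium with 10% foetal bovine serum and 1% L-glutamine at 37 °C, 5% CO2, seeded at 1 x 10^5 cells/well. Exposed to compound at 1.0-1,000 µg/mL for 24 h. MTT added, absorbance read at 540 nm 3 h later. IC50 obtained by non-linear regression of viability data.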
In general terms: Tetrazolium dyes change colour on reduction, which living cells bring about.

Assay [7] relates to Candida albicans. Nature of the assay: Growth inhibition of Candida albicans ATCC 10231 at 62.5 ug/ml incubated for 48 hrs under dark condition by broth microdilution assay relative to amphotericin B. The format is functional. The settings on record: ATCC 10231, 48 h, read-out: GI. The essentials: as §1
Assay [8] in a line: Antioxidant activity assessed as fluorescent light-induced superoxide anion scavenging activity incubated for 10 mins by nitroblue tetrazolium dye based assay. Format: functional. The essentials: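 Riboflavin/light superoxide system: 50 mM phosphate pH 7.8, 13 mM L-methionine, 75 µM NBT, 100 µM EDTA, 2 µM riboflavin, compound 0-200 µg/mL. Fluorescent light for 10 min at 25 °C, dark controls, scavenging measured at 575 nm. Resveratrol as reference.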

A short description of assay [9]: Antioxidant activity assessed as DPPH radical scavenging activity at 160 uM incubated for 30 mins under dark condition. The format is functional. In outline: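 Compound at 160 µM incubated with 100 µM DPPH in ethanolic medium, stirred in the dark for 30 min, read at 517 nm. Resveratrol as positive control. Three independent experiments, each in triplicate.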

The test system of assay [10] is Candida albicans. Nature of the assay: Growth inhibition of Candida albicans ATCC 10231 at 7.81 ug/ml incubated for 48 hrs under dark condition by broth microdilution assay relative to amphotericin B. Particulars: ATCC 10231, 48 h, read-out: GI. The format is functional. The essentials:
as §1

Assay [11] is described as follows: Potency index, ratio of resveratrol SC50 to compound SC50 for fluorescent light-induced superoxide anion scavenging activity.
Assay [12] concerns Candida albicans. Nature of the assay: Growth inhibition of Candida albicans ATCC 10231 at 31.25 ug/ml incubated for 48 hrs under dark condition by broth microdilution assay relative to amphotericin B. Format: functional. Particulars: ATCC 10231, 48 h, read-out: GI. The essentials: as §1
Assay [13] relates to Candida albicans. Nature of the assay: Growth inhibition of Candida albicans ATCC 10231 at 125 ug/ml incubated for 48 hrs under dark condition by broth microdilution assay relative to amphotericin B. Format: functional. Particulars: ATCC 10231, 48 h, read-out: GI. The essentials: as §1
Assay [14] has as its system Candida albicans. Description: Growth inhibition of Candida albicans ATCC 10231 at 15.62 ug/ml incubated for 48 hrs under dark condition by broth microdilution assay relative to amphotericin B. Format: functional. Particulars: ATCC 10231, 48 h, read-out: GI. The essentials:
as §1

Assay [15] can be described thus: Antifungal activity against Cryptococcus neoformans ATCC 32264 incubated for 48 hrs under dark condition by broth microdilution assay. Format: functional. In outline: as §2
Assay [16] is described as follows: Selectivity index, ratio of IC50 for human CCD-19Lu cells to IC50 for human Hep2C cells. The format is functional. The essentials:
(§4)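 Selectivity index equals IC50 in non-tumour CCD 19-Lu lung fibroblasts divided by IC50 in the tumour line. Both IC50s come from the 24 h MTT assay (read at 540 nm) over 1.0-1,000 µg/mL.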

The subject of a further assay is NCI-H226. Description: Selectivity index, ratio of IC50 for human CCD-19Lu cells to IC50 for human NCI-H226 cells. Format: functional. In outline:
as §4

Assay [17] can be described thus: Antiproliferative activity against human NCI-H226 cells harboring TP53 mutant after 24 hrs by MTT assay. The format is functional, cell-based. The settings on record: NCI-H226, 24 h. In outline:
as §3

Assay [18] is described as follows: Antiproliferative activity against human TOV21G harboring wild type TP53 cells after 24 hrs by MTT assay. The format is functional, cell-based. In outline:
as §3

A short description of assay [19]: Selectivity index, ratio of IC50 for human CCD-19Lu cells to IC50 for human TOV21G cells. Format: functional. In outline:
as §4

Assay [20] in a line: Antiproliferative activity against human CCD-19Lu cells after 24 hrs by MTT assay. The format is cell-based. In outline: as §3
Assay [21] can be described thus: Ratio of antifungal activity against Candida albicans ATCC 10231 to antifungal activity against Cryptococcus neoformans ATCC 32264. The format is functional.

As for `Cc1ccc(-c2cc(-c3ccccc3)c3cc(Br)ccc3n2)cc1`, the inhibition of growth at 250 µg/mL in the assay on Candida albicans [1] is 31.5%. In [2], the outcome was Active. The SC50 in assay [3] is 197 µM; in assay [8] it was 104 µM. Further, the MIC50 (in general, the lowest concentration that inhibits either 50% of growth or 50% of the strains tested, depending on the study) in the assay on Candida albicans [4] is over 250 µg/mL; in assay [15], 15.6 µg/mL (≈ 41.7 µM). Further, the MIC80 (with Candida albicans [4]; in assay [15]) was over 250 µg/mL each time. The inhibition of growth at 3.9 µg/mL in the assay with Candida albicans [5] was 0%. Further, in assay [6], the IC50 (commonly the midpoint of a concentration-inhibition curve) was 175 µM. The inhibition of growth at 62.5 µg/mL in the assay with Candida albicans [7] turned out to be 5.87%. The Activity in [9] lay in the range of 45 to 55%. The inhibition of growth at 7.81 µg/mL in the assay with Candida albicans [10] was found to be 0%. For the same compound, the Ratio in assay [11] is 2. Besides, the inhibition of growth at 31.25 µg/mL in the assay on Candida albicans [12] is 2.64%. Moreover, in the assay with Candida albicans [13], the inhibition of growth at 125 µg/mL turned out to be 11.1%. For the same compound, the inhibition of growth at 15.62 µg/mL with Candida albicans [14] came to 3.04%.
Turning to `COc1ccc2nc(-c3ccccc3)cc(-c3ccccc3)c2c1`, the inhibition of growth at 250 µg/mL in the assay on Candida albicans [1] stood at 57.2%. Besides, the figures for the SC50 in assay [3] and in assay [8] were 168 µM and over 250 µM, respectively. Moreover, the MIC50 (with Candida albicans [4]; in assay [15]) was 250 µg/mL (≈ 803 µM) in each case. Moreover, the MIC80 (commonly an inhibitory concentration at the 80% level, which refers to growth in some studies and to a panel of isolates in others) was over 250 µg/mL with Candida albicans [4] and 250 µg/mL (≈ 803 µM) in assay [15]. In addition, the inhibition of growth at 3.9 µg/mL in the assay with Candida albicans [5] is 0%. For the same compound, the concentration for half-maximal inhibition (IC50) in assay [6] came to 496 µM; in [17], 57 µM; in [18], 110 µM; in assay [20] it was 925 µM. Also, the inhibition of growth at 62.5 µg/mL in the assay with Candida albicans [7] worked out at 12.2%. Besides, the “Ratio IC50” value is reported as 1 in [16], 16 in the assay with NCI-H226 and 8 in [19]. In addition, in [9], the Activity is 45 to 55%. Besides, the inhibition of growth at 7.81 µg/mL with Candida albicans [10] was found to be 0%. Further, the inhibition of growth at 31.25 µg/mL in the assay on Candida albicans [12] is 8.43%. The inhibition of growth at 125 µg/mL in the assay with Candida albicans [13] stood at 20.9%. Moreover, the inhibition of growth at 15.62 µg/mL in the assay with Candida albicans [14] is 4%.
As to `Brc1ccc2nc(-c3ccccc3)cc(-c3ccccc3)c2c1`, the inhibition of growth at 250 µg/mL with Candida albicans [1] was found to be 55.9%. Moreover, the Activity in assay [2] is under 10%; in [9], 45 to 55%. For the same compound, the SC50 in assay [3] and in assay [8] was over 250 µM throughout. Also, the MIC50 in the assay with Candida albicans [4] amounted to 125 µg/mL (≈ 347 µM); in assay [15], 31.2 µg/mL (≈ 86.6 µM). Further, the MIC80 (against Candida albicans [4]; in [15]) was over 250 µg/mL throughout. Moreover, the inhibition of growth at 3.9 µg/mL in the assay with Candida albicans [5] came out at 1.16%. The IC50 in assay [6] worked out at 128 µM; in [17], 43.4 µM; in assay [18], 531 µM; in [20], 669 µM. Also, the Ratio in [21] stood at 4. Besides, the inhibition of growth at 62.5 µg/mL in the assay with Candida albicans [7] was found to be 17.2%. For the same compound, the “Ratio IC50” value in assay [16] turned out to be 5; with NCI-H226 it was 15; in [19], 1. Further, the inhibition of growth at 7.81 µg/mL with Candida albicans [10] turned out to be 2.57%. Further, the inhibition of growth at 31.25 µg/mL in the assay with Candida albicans [12] was determined as 10.1%. Also, in the assay with Candida albicans [13], the inhibition of growth at 125 µg/mL worked out at 30.7%. Moreover, the inhibition of growth at 15.62 µg/mL in the assay with Candida albicans [14] came out at 7.33%.
With `Oc1cccc(-c2cc(-c3ccccc3)c3cc(Br)ccc3n2)c1`, the inhibition of growth at 250 µg/mL in the assay on Candida albicans [1] is 40.9%. The result in [2] was Active. Further, the SC50 was over 250 µM in assay [3] and 121 µM in assay [8]. Further, the MIC50 (against Candida albicans [4]; in assay [15]) was over 250 µg/mL throughout. Also, the MIC80 (in the assay on Candida albicans [4]; in assay [15]) was over 250 µg/mL each time. Besides, in the assay with Candida albicans [7], the inhibition of growth at 62.5 µg/mL amounted to 11.2%. The inhibition of growth at 7.81 µg/mL in the assay with Candida albicans [10] was 3.15%. In [11], the Ratio was determined as 2. Besides, the inhibition of growth at 31.25 µg/mL in the assay with Candida albicans [12] stood at 7.61%. Further, the inhibition of growth at 125 µg/mL in the assay on Candida albicans [13] was 20.2%. In addition, the inhibition of growth at 15.62 µg/mL with Candida albicans [14] was 4.08%.
